This is an account of results in ChEMBL document CHEMBL1124297, “7-Aminoquinolines. A novel class of agents active against herpesviruses” (J Med Chem, 1988).

Converted amounts (≈) assume the structure as drawn.

The test system of series [1] is Human alphaherpesvirus 1. Put plainly: Inhibitory activity against herpes simplex virus type-1 (HSV-1) replication in KB cells. The settings on record: Human alphaherpesvirus 1, KB. It counts as functional, organism-based. In short, it runs like this:
(§1)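 HSV-1 (HF strain)-infected KB cells were treated in duplicate for 20 h with five or six half-log dilutions of compound. The disrupted cultures were serially diluted onto BHK 21/4 cells, and titers were determined by counting macroscopic plaques. I50 came from linear regression of log concentration versus % inhibition of viral replication. Each assay included 10 µg/mL ara-A as positive control, and a set was rejected if ara-A deviated by more than 1.5 SD.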

In series [2] the test system is Human alphaherpesvirus 1. Put plainly: In vitro therapeutic index as ratio of cytotoxicity to inhibition of viral replication. It counts as organism-based. The settings on record: human alphaherpesvirus 1, in vitro; read-out: Therapeutic index. The essentials:
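Ratio of the cytotoxicity I50 to the HSV-1 replication I50, rounded to the nearest whole number. Cytotoxicity I50 was the mean of four I50 values (Lowry protein, 3H-amino acid uptake, diphenylamine DNA, [3H]thymidine uptake) in uninfected KB cells after 20 h. Replication I50 was from plaque titers of infected KB cultures after 20 h.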

In another series the test system is KB (Homo sapiens). Put plainly: In vitro cytotoxicity in uninfected KB cells; Low drug solubility.
Series [3] concerns Human alphaherpesvirus 1. As to the kind of experiment: Inhibitory activity against herpes simplex virus type-1 (HSV-1) replication in infected KB cells. It counts as functional, organism-based. The settings on record: Human alphaherpesvirus 1, KB. In short, it runs like this:
as §1

Compound `Cc1cn([C@@H]2O[C@H](CO)[C@@H](O)[C@@H]2O)c(=O)[nH]c1=O` showed an IC50 in the series on Human alphaherpesvirus 1 [1] of 0.6 µg/mL (≈ 2.32 µM). Moreover, the selectivity ratio in the series with Human alphaherpesvirus 1 [2] stood at 833.

On to `CN(C)c1ccc2ccc(N(C)C)nc2c1`, for which 6 µg/mL (≈ 27.9 µM) corresponded to half-maximal inhibition in the series with Human alphaherpesvirus 1 [1] (IC50). The selectivity ratio in the series on Human alphaherpesvirus 1 [2] worked out at 3.

As to `Cc1cc(Cl)nc2cc(N)ccc12`, the IC50 in the series on Human alphaherpesvirus 1 [1] stood at 53 µg/mL (≈ 275 µM). The selectivity ratio in the series on Human alphaherpesvirus 1 [2] amounted to 3.

As for `CN(C)c1ccc2ccc(N)cc2n1`, in the series on Human alphaherpesvirus 1 [1], half-maximal inhibition (IC50) required 51 µg/mL (≈ 272 µM). In the series with Human alphaherpesvirus 1 [2], the selectivity ratio is 3.

Take `CC(=O)Nc1ccc2c(C)cc(N)nc2c1`: the IC50 in the series on Human alphaherpesvirus 1 [1] is 10 µg/mL (≈ 46.5 µM). Also, the selectivity ratio with Human alphaherpesvirus 1 [2] came out at 3.

Turning to `CC(=O)Nc1ccc2c(C)cc(Cl)nc2c1`, the IC50 in the series on Human alphaherpesvirus 1 [1] was determined as 21 µg/mL (≈ 89.5 µM). The selectivity ratio in the series with Human alphaherpesvirus 1 [2] is 4.

In turn, `CN(C)c1ccc2ccc(N)nc2c1` registered an IC50 in the series with Human alphaherpesvirus 1 [1] of 2 µg/mL (≈ 10.7 µM). In addition, the selectivity ratio in the series on Human alphaherpesvirus 1 [2] was found to be 5.

Turning to `Cc1cc(N(C)C)nc2cc(N)ccc12`, the midpoint of inhibition in the series with Human alphaherpesvirus 1 [1], the IC50, lay at 6 µg/mL (≈ 29.8 µM). For the same compound, the selectivity ratio with Human alphaherpesvirus 1 [2] is 2.

For `Cc1cc(N)nc2cc(N)ccc12`, the IC50 in the series on Human alphaherpesvirus 1 [1] turned out to be 4 µg/mL (≈ 23.1 µM). The selectivity ratio with Human alphaherpesvirus 1 [2] came out at 7.

As to `Cc1cnc2cc(N(C)C)ccc2c1`, the half-maximal inhibitory concentration (IC50) with Human alphaherpesvirus 1 [1] is 7.6 µg/mL (≈ 40.8 µM). Besides, the selectivity ratio in the series with Human alphaherpesvirus 1 [2] is 9.

`Cc1c(N(C)C)nc2cc(N(C)C)ccc2c1Cl`: the IC50 with Human alphaherpesvirus 1 [1] is 49 µg/mL (≈ 186 µM); in the series on KB (Homo sapiens) it was greater than 32 µg/mL.

Compound `Nc1ccc2ccc(N)nc2c1` yielded an IC50 with Human alphaherpesvirus 1 [1] of 10 µg/mL (≈ 62.8 µM).

In the case of `CNc1cc(C)nc2cc(N(C)C)ccc12`, in the series on Human alphaherpesvirus 1 [1], half-maximal inhibition (IC50) was put at 6 µg/mL (≈ 27.9 µM). Also, the selectivity ratio with Human alphaherpesvirus 1 [2] is 2.

As for `CNc1ccc2ccc(N(C)C)cc2n1`, in the series on Human alphaherpesvirus 1 [1], the midpoint of inhibition, the IC50, lay at 11 µg/mL (≈ 54.7 µM). Further, the selectivity ratio in the series on Human alphaherpesvirus 1 [2] stood at 2.

Compound `Cc1ccc2ccc(N(C)C)cc2n1` came in with an IC50 in the series on Human alphaherpesvirus 1 [1] of 4.5 µg/mL (≈ 24.2 µM). For the same compound, the selectivity ratio with Human alphaherpesvirus 1 [2] was determined as 9.

The compound `Cc1ccnc2cc(N)ccc12` gave an IC50 with Human alphaherpesvirus 1 [1] of 40 µg/mL (≈ 253 µM). In addition, the selectivity ratio in the series on Human alphaherpesvirus 1 [2] turned out to be 2.

For the compound `Cc1c(Cl)nc2cc(N(C)C)ccc2c1Cl`, the values for the IC50 with Human alphaherpesvirus 1 [1] and with KB (Homo sapiens) were 13 µg/mL (≈ 51 µM) and greater than 32 µg/mL, respectively. The selectivity ratio in the series with Human alphaherpesvirus 1 [2] was determined as 2.

As for `CC(=O)Nc1ccc2c(C)cc(N(C)C)nc2c1`, inhibition in the series on Human alphaherpesvirus 1 [1] was half-maximal at 18 µg/mL (≈ 74 µM) (IC50). The selectivity ratio in the series on Human alphaherpesvirus 1 [2] was 6.

For `Cc1cc(N(C)C)c2ccc(N(C)C)cc2n1`, the midpoint of inhibition with Human alphaherpesvirus 1 [1], the IC50, lay at 9 µg/mL (≈ 39.2 µM). Moreover, the selectivity ratio in the series on Human alphaherpesvirus 1 [2] was found to be 2.

In the series with Human alphaherpesvirus 1 [1], `CN(C)c1ccc2ccc(O)nc2c1` returned an IC50 of 30 µg/mL (≈ 159 µM). Also, the selectivity ratio in the series with Human alphaherpesvirus 1 [2] is 5.

`Cc1c(O)nc2cc(N(C)C)ccc2c1O`: 29 µg/mL (≈ 133 µM) corresponded to half-maximal inhibition in the series with Human alphaherpesvirus 1 [3] (IC50). In addition, in the series on Human alphaherpesvirus 1 [2], the selectivity ratio came out at 3.

`CN(C)c1ccc2c(N(C)C)cc(N(C)C)nc2c1` had a half-inhibitory concentration (IC50) in the series with Human alphaherpesvirus 1 [1] of 5 µg/mL (≈ 19.4 µM). In the series on Human alphaherpesvirus 1 [2], the selectivity ratio stood at 4.

In the series on Human alphaherpesvirus 1 [1], `Cc1cc(Cl)c2ccc(N(C)C)cc2n1` came in with an IC50 of 7 µg/mL (≈ 31.7 µM). Moreover, in the series with Human alphaherpesvirus 1 [2], the selectivity ratio was 3.

Take `Cc1cc(O)c2ccc(N(C)C)cc2n1`: inhibition in the series with Human alphaherpesvirus 1 [1] was half-maximal at 23 µg/mL (≈ 114 µM) (IC50). Moreover, in the series on Human alphaherpesvirus 1 [2], the selectivity ratio came out at 19.

As for `CC(=O)Nc1ccc2c(C)ccnc2c1`, in the series with Human alphaherpesvirus 1 [1], the IC50 worked out at 31 µg/mL (≈ 155 µM). Also, the selectivity ratio with Human alphaherpesvirus 1 [2] worked out at 7.

In the series with Human alphaherpesvirus 1 [1], `Nc1nc2c(ncn2COCCO)c(=O)[nH]1` [ACYCLOVIR] displayed an IC50 of 2.6 µg/mL (≈ 11.5 µM). Further, the selectivity ratio in the series with Human alphaherpesvirus 1 [2] is greater than 38.

In turn, `CCC(=O)C(CCCCCCOc1ccc(OC)cc1Cl)C(=O)CC` [ARILDONE] came in with an IC50 in the series on Human alphaherpesvirus 1 [1] of 11 µg/mL (≈ 29.8 µM). Also, in the series with Human alphaherpesvirus 1 [2], the selectivity ratio is 7.

The compound `CCN(CC)CCCC(C)Nc1ccnc2cc(Cl)ccc12` (stereo not given) [CHLOROQUINE] showed an IC50 with Human alphaherpesvirus 1 [1] of 27 µg/mL (≈ 84.4 µM). For the same compound, the selectivity ratio in the series on Human alphaherpesvirus 1 [2] came to 3.

For `O=C(O)P(=O)(O)O` [FOSCARNET], in the series with Human alphaherpesvirus 1 [1], half-maximal inhibition (IC50) was put at 189 µg/mL (≈ 1500 µM). Moreover, the selectivity ratio in the series on Human alphaherpesvirus 1 [2] was determined as 8.

`Nc1ncnc2c1ncn2[C@@H]1O[C@H](CO)[C@@H](O)[C@@H]1O` [VIDARABINE] gave an IC50 with Human alphaherpesvirus 1 [1] of 5.6 µg/mL (≈ 21 µM). The selectivity ratio in the series on Human alphaherpesvirus 1 [2] came to 7.

The IC50 is the midpoint of a concentration-inhibition curve. The low end stands for greater potency, the high end for weaker potency.
